From ChEMBL document CHEMBL3259666, “Discovery of a neuroprotective chemical, (S)-N-(3-(3,6-dibromo-9H-carbazol-9-yl)-2-fluoropropyl)-6-methoxypyridin-2-amine [(-)-P7C3-S243], with improved druglike properties” (J Med Chem, 2014)
The source made the active and inactive calls. The rule behind the calls is not given here.

System: Mus musculus
Assay: Neuroprotective activity in wild type C57BL/J6 mouse assessed as survival of newborn hippocampal neurons at 10 uM, icv administered for 7 days by BrdU staining-based immunohistochemical analysis relative to vehicle-treated control
Type: functional, organism-based
Outline: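 Adult (12 week old) C57BL/J6 mice, environmentally deprived; compound infused via osmotic minipump into left lateral ventricle at 0.5 μL/h for 7 days. BrdU IP 50 mg kg–1 day–1 for 6 days during infusion; perfusion 24 h after last BrdU. BrdU+ cells in SGZ/dentate gyrus of contralateral hemisphere counted in every fifth 40 μm section, normalized to dentate gyrus volume; mean ± SEM.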

`NCC(F)Cn1c2ccc(Br)cc2c2cc(Br)ccc21` (stereo unspecified) was tested. Which Activity did it give?
Its Activity is “Active”.
